Measured values of several laboratories.
Lines come from different studies, so protocols differ. pEC50, pIC50, pKd: −log10 of the molar value.
DHODH: Dihydroorotate dehydrogenase (quinone), mitochondrial (DHODH, Homo sapiens, UniProt Q02127)
PIK3CG: Phosphatidylinositol 4,5-bisphosphate 3-kinase catalytic subunit gamma isoform (PIK3CG, Homo sapiens, UniProt P48736)
SCTR: Secretin receptor (SCTR, Homo sapiens, UniProt P47872)

SMILES | target | assay | measurement | result
CNC[C@H](O)c1cccc(O)c1 | Alpha-1D adrenergic receptor (ADRA1D, Homo sapiens, UniProt P25100) | calcium signal, agonist | pEC50 | 7.76
CCn1cc(C2CC2)c2c(CN3CCC(C)(F)CC3)n(C)nc2c1=O | DHODH | enzyme activity, inhibitor, absorbance | pIC50 | < 4.00
Cc1nc(N(C)c2ccc3c(c2)/C(=C/c2ccccc2Cl)C(=O)N3C)c2ccccc2n1 | PIK3CG | enzyme activity, inhibitor, ADP detection | pIC50 | 6.98
CC1=NN(/C(=N/c2nnc(C)s2)Nc2ccc(C)c(C)c2)C(c2ccc(-c3cccc(C(F)(F)F)c3)cc2)S1 (centres unmarked) | SCTR | cAMP, agonist, TR-FRET | pEC50 | 6.30
O=C(/C=C/c1ccc(O)c(O)c1)O[C@@H]1C[C@](O)(C(=O)O)C[C@@H](O)[C@H]1O | Prostaglandin G/H synthase 2 (PTGS2, Homo sapiens, UniProt P35354) | enzyme activity, inhibitor, fluorescence | pIC50 | 4.52
Cc1cc([C@@H](C)Nc2ccccc2C(=O)O)c2nc(N3CCC(F)(F)CC3)c(C#N)c(=O)n2c1 | PIK3CG | enzyme activity, inhibitor, ADP detection | pIC50 | < 5.00
CC(=O)N(CC#Cc1cccc(C(N)=O)c1)C[C@H]1C[C@@H](n2ccc3c(Cl)ncnc32)[C@H](O)[C@@H]1O | Serine hydroxymethyltransferase, mitochondrial (SHMT2, Homo sapiens, UniProt P34897) | binding, MST | pKd | 5.68
Cc1nc(Nc2ccc3c(c2)/C(=C/c2ccccc2Cl)C(=O)N3)c2ccccc2n1 | PIK3CG | enzyme activity, inhibitor, ADP detection | pIC50 | 7.46
CCn1ncc2c([C@](O)(c3ccc(C(F)(F)F)c(Cl)c3)C3CC3)n(C)nc2c1=O | DHODH | enzyme activity, inhibitor | pIC50 | < 4.00
Cc1nc(Nc2ccc3c(c2)/C(=C/c2ccccc2)C(=O)N3C)c2ccccc2n1 | PIK3CG | enzyme activity, inhibitor, ADP detection | pIC50 | 6.95
Cc1noc(C)c1-c1cc(Cl)c(Nc2ccccc2C(=O)O)c(Cl)c1 | DHODH | enzyme activity, inhibitor, absorbance | pIC50 | 5.85
CCCc1ccc(/N=C(/Nc2nnc(C)s2)N2N=C(C)SC2c2ccc(C)cc2)cc1 (centres unmarked) | SCTR | cAMP, agonist, TR-FRET | pEC50 | < 4.30
Cn1nc2c(=O)n(C3CC3)nc(C3CC3)c2c1Cc1ccc(C(F)(F)F)c(F)c1 | DHODH | enzyme activity, inhibitor | pIC50 | 5.64
Cc1nc(Nc2ccc3c(c2)CC(=O)N3)c2ccccc2n1 | PIK3CG | enzyme activity, inhibitor, ADP detection | pIC50 | 6.25
CC[C@@](O)(c1cnc(C(F)(F)F)c(Cl)c1)c1c2ncn(C3CC3)c(=O)c2nn1C | DHODH | enzyme activity, inhibitor, absorbance | pIC50 | 5.22 to 5.40
CC1=NN(/C(=N/c2nnc(C)s2)Nc2ccc(C)c(C)c2)C(c2ccc(-c3ccccc3)cc2)S1 (centres unmarked) | SCTR | cAMP, agonist, TR-FRET | pEC50 | 6.15
COc1cc2ncnc(Nc3ccc4c(c3)/C(=C/c3ccccc3)C(=O)N4C)c2cc1OC | PIK3CG | enzyme activity, inhibitor, ADP detection | pIC50 | 6.71
